In ChEMBL document CHEMBL4715833, “Design, synthesis, in-vitro, in-vivo and in-silico studies of pyrrolidine-2,5-dione derivatives as multitarget anti-inflammatory agents” (Eur J Med Chem, 2020):
Activity calls are given as the source filed them. The calls are words filed in the database; no cut-off is given here.

Key:
Mus musculus [1] = assay: Antiinflammatory activity in PGE2-induced paw edema in Balb/c mouse assessed as inhibition of paw edema at 100 mg/kg, ip administered 1 hr prior to PGE2 challenge and measured up to 5 hrs relative to control; format: functional; conditions: time 2-6 hrs
Outline: (§1)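 BALB/c mice of either sex (30–35 g), 8 per group, dosed i.p. with 10% DMSO, reference drug or compound (100 mg/kg). After 1 h, subplantar irritant: PGE2 0.01 µg/ml, bradykinin 20 µg/ml, histamine 0.1 ml of 1 mg/ml, or leukotriene 10 µg/ml.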

Mus musculus [2] = assay: Antiinflammatory activity in histamine-induced paw edema in Balb/c mouse assessed as inhibition of paw edema at 100 mg/kg, ip administered 1 hr prior to histamine challenge and measured after 5 hrs; format: functional, organism-based; conditions: time 6.0 hrs; outline: as §1
Mus musculus [3] = assay: Antiinflammatory activity in leukotriene-induced paw edema in Balb/c mouse assessed as inhibition of paw edema at 100 mg/kg, ip administered 1 hr prior to leukotriene challenge and measured after 3 hrs relative to control; format: functional; conditions: time 4 hrs; outline: as §1
Mus musculus [4] = assay: Antiinflammatory activity in PGE2-induced paw edema in Balb/c mouse assessed as inhibition of paw edema at 100 mg/kg, ip administered 1 hr prior to PGE2 challenge and measured after 4 hrs relative to control; format: functional; conditions: time 5 hrs; outline: as §1
[5] = Antiinflammatory activity assessed as inhibition of heat-induced albumin denaturation preincubated for 20 mins followed by heating at 51 degC and measured after 3 mins by UV-vis spectrophotometric method
Mus musculus [6] = assay: Antiinflammatory activity in histamine-induced paw edema in Balb/c mouse assessed as inhibition of paw edema at 100 mg/kg, ip administered 1 hr prior to histamine challenge and measured after 4 hrs relative to control; format: functional; conditions: time 5 hrs; outline: as §1
Mus musculus [7] = assay: Antiinflammatory activity in PGE2-induced paw edema in Balb/c mouse assessed as inhibition of paw edema at 100 mg/kg, ip administered 1 hr prior to PGE2 challenge and measured after 1 hr relative to control; format: functional; conditions: time 2 hrs; outline: as §1
Mus musculus [8] = assay: Antiinflammatory activity in leukotriene-induced paw edema in Balb/c mouse assessed as inhibition of paw edema at 100 mg/kg, ip administered 1 hr prior to leukotriene challenge and measured after 2 hrs relative to control; format: functional; conditions: time 3 hrs; outline: as §1
Mus musculus [9] = assay: Antiinflammatory activity in PGE2-induced paw edema in Balb/c mouse assessed as inhibition of paw edema at 100 mg/kg, ip administered 1 hr prior to PGE2 challenge and measured after 5 hrs; format: functional, organism-based; conditions: time 6.0 hrs; outline: as §1

Cc1ccc(C(=O)CC2CC(=O)N(c3ccc(S(N)(=O)=O)cc3)C2=O)cc1 (centres undefined)
inhibition in vivo at 100 mg/kg (Mus musculus [1]): 61.6%
inhibition (Mus musculus [2]): Active
inhibition in vivo at 100 mg/kg (Mus musculus [3]): 74.4%

O=C1CCCCC1C1CC(=O)N(Cc2ccccc2)C1=O (centres undefined)
inhibition in vivo at 100 mg/kg (Mus musculus [4]): 64.6%
IC50 [5]: 24.5 µM
inhibition in vivo at 100 mg/kg (Mus musculus [6]): 17.1%
inhibition in vivo at 100 mg/kg (Mus musculus [7]): 50.5%
inhibition in vivo at 100 mg/kg (Mus musculus [8]): 60.1%
inhibition (Mus musculus [9]): Active
